These results are taken from publication PMC6253716 (Chemical Science, 2018).

Assay [1] deals with ERK1/2. Nature of the assay: In-lysate ERK1/2 pull down in competition with TCO-GDC-2. It counts as binding. Conditions: HCT116 lysates; for Target engagement EC50 with TCO-GDC-2 probe (in words): apparently exaggerated.
Assay [2] has as its system ERK1/2. Description: In-lysate ERK1/2 pull down in competition with SCH-TCO. The settings on record: cell lysates. It counts as binding.
The subject of a further assay is pRSK in A375 cells. Description: Quantification of pRSK by MSD, A375. It counts as cell-based. Conditions: Homo sapiens, read-out: Pharmacodynamic IC50 (pRSK). Summed up:
(§1)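 Lysis was 20 min at RT. Lysate was captured 3 h at RT on anti-pRSK-coated MSD plates, detected with sulfo-tag anti-RSK antibody for 1 h, and read electrochemiluminescently. IC50 came from a sigmoidal dose–response fit.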

The next assay relates to pRSK in HCT116 cells. Description: Quantification of pRSK by MSD, HCT116. It counts as cell-based. Conditions: for IC50: Homo sapiens, read-out: Pharmacodynamic IC50 (pRSK). In outline:
as §1

Assay [3] relates to HCT116 KRAS mutant colorectal cells. Nature of the assay: Cell proliferation assay. It counts as cell-based. Conditions: Homo sapiens, HCT-116, 96 h, read-out: Anti-proliferative IC50 HCT116. Summed up:
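Cells were kept in DMEM + 10% FBS at 37 °C, 5% CO2. 5 × 10^3 cells were seeded one day before treatment. Compound was given in 0.1% (v/v) DMSO for 96 h, then viability was read with Alamar Blue. IC50 came from a sigmoidal dose–response fit.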

Assay [4] deals with T1, ERK1 (Homo sapiens, UniProt P27361). Description: ITDR-CETSA in HCT116 cells, ERK1. It counts as cell-based.
Assay [5] concerns the target T1, ERK1. Description: In-cell ERK1/2 pull down in competition with SCH-TCO, ERK1. It counts as cell-based.
In assay [6] the target is T2, ERK2 (Homo sapiens, UniProt P28482). Description: ITDR-CETSA in HCT116 cells, ERK2. It counts as cell-based.
Assay [7] deals with T2, ERK2. Nature of the assay: In-cell ERK1/2 pull down in competition with SCH-TCO, ERK2. It counts as cell-based.
Assay [8] deals with T2, ERK2. Nature of the assay: ERK2 bioassay. It counts as biochemical.
The subject of assay [9] is ERK1/2. Nature of the assay: CETSA melting curves. It counts as cell-based. The settings on record: HCT116 cells and lysates; 10 μM inhibitor. Summed up: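 HCT116 cells in McCoy's 5A at 3 × 10^6 cells per mL got DMSO or 10 μM inhibitor for 1 h at 37 °C. Lysate arm: TG lysis buffer lysate with 10 μM inhibitor for 15 min at RT. Samples were heated 3 min at 12 temperatures (37–70 °C) and lysed by 3 freeze–thaw cycles. Soluble fraction (20 000g, 20 min) was immunoblotted for total ERK1/2 and quantified by densitometry into melting curves.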

Assay [10] relates to ERK1/2. Conditions: published data for the untagged compound; cited from earlier work.

Like-named read-outs stand apart in the source and are kept apart here.

T2 sequence (P28482 whole entry): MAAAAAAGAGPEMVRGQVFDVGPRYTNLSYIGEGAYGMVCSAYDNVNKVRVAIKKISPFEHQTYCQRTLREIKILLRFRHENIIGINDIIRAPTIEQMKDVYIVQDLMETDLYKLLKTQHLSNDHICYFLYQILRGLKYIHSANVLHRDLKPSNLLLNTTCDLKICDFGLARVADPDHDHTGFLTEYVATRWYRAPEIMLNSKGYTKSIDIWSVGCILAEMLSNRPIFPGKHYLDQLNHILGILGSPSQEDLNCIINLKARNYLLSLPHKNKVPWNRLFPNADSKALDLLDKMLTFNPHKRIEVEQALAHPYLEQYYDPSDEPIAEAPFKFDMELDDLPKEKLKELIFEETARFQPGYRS
T1 sequence (P27361 whole entry): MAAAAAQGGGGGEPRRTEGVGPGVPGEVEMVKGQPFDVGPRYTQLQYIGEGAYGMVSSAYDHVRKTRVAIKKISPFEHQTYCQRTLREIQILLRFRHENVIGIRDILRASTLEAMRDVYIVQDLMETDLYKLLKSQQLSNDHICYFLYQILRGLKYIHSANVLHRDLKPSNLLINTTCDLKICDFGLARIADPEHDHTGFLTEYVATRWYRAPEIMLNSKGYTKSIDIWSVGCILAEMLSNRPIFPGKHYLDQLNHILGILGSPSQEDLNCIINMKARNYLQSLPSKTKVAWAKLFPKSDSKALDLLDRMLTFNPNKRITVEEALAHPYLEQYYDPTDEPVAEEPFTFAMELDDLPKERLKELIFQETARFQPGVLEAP

`Cn1nccc1Nc1nccc(-c2ccn([C@H](CO)c3ccc(Cl)c(F)c3)c(=O)c2)n1` [GDC-0994]: the “Difference between EC50 in competition with TCO-GDC-2 as compared with SCH-TCO” value in the assay with ERK1/2 [1] is given as roughly 2 fold. For the same molecule, the “Target engagement EC50 with TCO-GDC-2 probe (in words)” value in the assay on ERK1/2 [1] was “low nanomolar range”. The “Difference between EC50 in A375 and HCT116 lysates” value with ERK1/2 [2] is 2-3 fold. Besides, the IC50 in the assay on pRSK in A375 cells (A-375, 2 h) is 170 nM; in the assay with pRSK in A375 cells (A-375, 7 h) it was 130 nM; with pRSK in HCT116 cells (HCT-116, 2 h) it was 140 nM; in the assay with pRSK in HCT116 cells (HCT-116, 7 h), 110 nM; in assay [3], 1000 nM.

In the case of `Cn1nccc1Nc1nccc(-c2cc3c(s2)C(C)(C)N(CCN2CCOCC2)C3=O)n1` [LY3214996], in the assay on ERK1/2 [1], the “Difference between EC50 in competition with TCO-GDC-2 as compared with SCH-TCO” value is roughly 2 fold. Further, in the assay on ERK1/2 [1], the “Target engagement EC50 with TCO-GDC-2 probe (in words)” value was “low nanomolar range”. Besides, the concentration for half-maximal inhibition (IC50) was determined as 2100 nM in the assay on pRSK in A375 cells (A-375, 4 h) and 480 nM in assay [3]. Moreover, the “Suppression of pRSK” value in the assay with pRSK in HCT116 cells (HCT116 cells) is “failed to show convincing suppression of pRSK”. For the same molecule, the EC50 was 300 nM at ERK1 [4], 670 nM on ERK1 [5], 330 nM at ERK2 [6] and 770 nM on ERK2 [7]. Moreover, the “Bioassay % @ 0.003 μM” value on ERK2 [8] (at 0.003 μM) was 62% @ 0.003 μM (2). In the assay on ERK1/2 [9], the “Effect on CETSA melting curves of ERK1/2 relative to DMSO control” value is listed as “temperature shift in the melting curves”.

Take `O=C(Nc1ccc2[nH]nc(-c3ccncc3)c2c1)[C@@H]1CCN(CC(=O)N2CCN(c3ccc(-c4ncccn4)cc3)CC2)C1` [SCH772984]: the 50% inhibitory concentration (IC50) in the assay with pRSK in A375 cells (A-375, 2 h) amounted to 20 nM; in the assay with pRSK in A375 cells (A-375, 7 h) it was 20 nM; in the assay with pRSK in HCT116 cells (HCT-116, 2 h) it was 9 nM; with pRSK in HCT116 cells (HCT-116, 7 h), 6 nM; in assay [3], 50 nM. Also, the “t1/2 (off-rate, published data)” value in the assay with ERK1/2 [10] was 25 to 80 min. For the same molecule, the half-maximal effective concentration (EC50) at ERK1 [4] is 63 nM; on ERK1 [5] it was 16 nM. Also, the “Difference between engagement of ERK1 and ERK2” value at ERK2 [6] (ITDR-CETSA in HCT116 cells, higher affinity for ERK2) was 4 fold.

On to Biotin-PEG4-tetrazine [Biotin-PEG4-Tz], for which the “Inhibition of ERK2 (in words)” value at ERK2 [8] is listed as “does not appreciably inhibit ERK2”. Further, at ERK2 [8] (read-out: Bioassay IC50, geometric means), the IC50 was found to be 8100 nM.
